Measurements from the RNAGym collection of RNA variant scans (doi:10.1126/science.aae0568).
This sample holds only a part of the variants without activity.

B1: tRNA (parent)
chain: GUUCCGUUGGCGUAAUGGUAACGCGUCUCCCUCCUAAGGAGAAGACUGCGGGUUCGAGUCCCGUACGGAACG

Variants of: B1
Assay: yeast fitness relative to wild type (ratio to wild type); higher = fitter; tRNA-Arg(CCU), competitive growth, 37 C, YPD
How it was run: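 A pool of Saccharomyces cerevisiae strains, each with a tRNA-Arg(CCU) gene variant at the native genomic locus, was competed in YPD at 37°C for 24 hours across six parallel replicates. The variants had been chemically synthesised at a 3% per-site mutation rate over 69 sites, and gene amplicons before and after competition were read by 100-nucleotide paired-end sequencing. Darwinian fitness relative to wild type rested on changes in genotype frequencies. Genotypes required ≥ 100 starting reads, and estimates < 0.5 were set to 0.5.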

Variant	yeast fitness
C30A A57G A70U	0.765
C29U G50C U59A	0.605
C30A C31G C49A C60U G67A	0.526
C30A C31U A36G G50A C66U	≤ 0.5
C30A C33A C62A	≤ 0.5
C29U G52A	0.728
C29U G63A A69U	0.641
C29U C34U	0.716
C29U C34G	0.603
C29U G56A	0.765
C29U G56C	0.595
C29U G41A	0.731
C30A A37C A43U	0.608
C30A A36G	0.819
C30A A45U	0.997
C30A A45G	0.896
C30A A45U C49A G63U A70U	0.523
C30A A36U G68A	0.543
C30A C31U C33U A37C	≤ 0.5
C29U C34G C55U C61G	0.508
C29U G44C G68A	0.57
C29U U59G C66U	0.732
C30A A45U C49A G51A C62G	≤ 0.5
C30A C31U A45C C55G C60A	≤ 0.5

Variant	yeast fitness
C29U C34G A43U C62U	≤ 0.5
C29U C49A G68C	0.584
C29U C33U	0.826
C29U C34U A57C G63A A70G	≤ 0.5
C30A A40U G51C C61U	0.646
C29U U35C C61G	0.672
C30A A43U G58C U64G	≤ 0.5
C29U U35C A65U	≤ 0.5
C30A A36U A42G	≤ 0.5
C29U U47A A65C	≤ 0.5
C29U C34U G39A G58A C60U	≤ 0.5
C29U G48C G50A	≤ 0.5
C30A A43U A65U	0.608
C29U C49U U59A	≤ 0.5
C30A A42G G50A C62U	≤ 0.5
C30A A57G	0.74
C29U C33G G44C	≤ 0.5
C29U U59C	0.868
C29U U59A	0.701
C30A C34G A45U	≤ 0.5
C29U C33A G63C A65C C66A	≤ 0.5
C29U C31U U54G	0.522
C30A A37C C60A G67C	≤ 0.5
C30A C31A	0.611

Variant	yeast fitness
C30A C31G	1
C29U C33G A40C A57G	≤ 0.5
C29U G44A	0.818
C30A C31U C66U A69U	≤ 0.5
C29U C60A	0.627
C29U C60U	0.758
C29U C60G	0.515
C29U C31G C34A	≤ 0.5
C29U G41C C62U	0.552
C29U G44A A57G	0.623
C29U G51C C55U	≤ 0.5
C29U C31U A42C A69C	0.673
C29U C33U U54A G56A	≤ 0.5
C29U U54C	0.83
C29U C33A G63A A65C C66A	≤ 0.5
C30A A45C C46U A57C	≤ 0.5
C29U C55U C66U	0.58
C30A C31U A45C C55G	0.522
C29U C31U A70G	0.726
C29U C34A A42U U47C	0.64
C30A A65C C66U	≤ 0.5
C30A C31G G38C A57C	≤ 0.5
C29U G51A G56A G63C	0.528
C29U G50C U53C A57U C61G	≤ 0.5

Variant	yeast fitness
C29U U35C A37C	≤ 0.5
C30A A40G A42U C62A	≤ 0.5
C30A C34A C49U	≤ 0.5
C30A C31A G38A C49U G52A C66U	≤ 0.5
C30A C31G G67C	0.546
C30A A65G G67C	0.526
C29U G56A C66U	0.619
C29U C31G G44C	≤ 0.5
C29U C34G G38C U54A A57C	≤ 0.5
C29U C61G A65U	≤ 0.5
C30A C33G A45U U59C	0.543
C30A A43G A69U	0.618
C30A A42C A70C	0.819
C30A A37G C55U A57G U64A	≤ 0.5
C30A C31U A36G C55U	≤ 0.5
C29U C31G C34G A37C C46A G50A A57U C66U	≤ 0.5
C29U U32A	0.83
C29U G58A	1.02
C29U C46G U54C G56C	≤ 0.5
C30A C31U A45C C49U C55G	≤ 0.5
C29U G38C G63A	≤ 0.5
C30A A57U C61U A69G	≤ 0.5
C29U C49G G58C	≤ 0.5
C30A C34A A43C C62U	≤ 0.5

Variant	yeast fitness
C30A A42G	0.809
C30A A69U	0.963
C29U C60G C62U	0.546
C30A A43G	0.958
C30A A43U	0.936
C29U G48C	0.859
C29U G48A	0.986
C30A A42G G44A	0.704
C30A C33U	0.738
C30A C46G G51A	0.593
C29U C33A C34U C46G G52C	≤ 0.5
C29U C31U G67U	0.593
C29U C34G A36C	≤ 0.5
C29U G48C G52A A69U	≤ 0.5
C30A A40U G41C C61G G63C	≤ 0.5
C30A C34G A65U	≤ 0.5
C30A A57U C61A A69G	≤ 0.5
C29U G63A G67A	0.523
C29U U35G C62U	≤ 0.5
C30A C34U G58C	≤ 0.5
C29U G38C A43U U53G G63C	≤ 0.5
C30A A43U C55G G63C G67C	≤ 0.5
C29U G38C A69U	0.581
C30A A45U C49A G50A G63U A70U	≤ 0.5

Variant	yeast fitness
C29U U32A C33U G67U A70G	≤ 0.5
C29U G63A	0.803
C29U U32G A43U G44C	≤ 0.5
C30A A70U	1.02
C30A A70G	0.983
C30A C46G G56A	0.74
C29U G50C C60A	≤ 0.5
C30A C31U A42C	0.943
C29U C66G	0.732
C30A A45C C46U	0.613
C30A A40G A65G	0.967
C30A C31G U32A C60U	≤ 0.5
C30A A40G C66A	≤ 0.5
C29U C49U C61U	0.532
C29U C49U C61A	≤ 0.5
C29U C46U C66U	0.63
C29U C33U C61G	≤ 0.5
C29U G48C G52A	0.591
C29U G67A A70U	0.52
C30A A40G	0.979
C30A A40U	0.819
C29U U35C A37C A65G C66A	≤ 0.5
C29U G38A G48C C66U	≤ 0.5
C30A A36U G38C C66A	0.577

Variant	yeast fitness
C30A A36C G52A	≤ 0.5
C29U C49G	0.739
C30A C34G C60A U64A	0.541
C29U U53C	0.843
C29U C31U U59C C66U A70C	0.55
C30A A37G	0.86
C29U G39A C46A	1.13
C30A C34A	0.76
C30A C34U	0.752
C29U C31U A57C C62U	0.558
C29U U32C C46A	0.521
C30A A43C A65G	0.97
C29U C62G	0.656
C29U C62U	0.763
C30A C46A G56A A69U	≤ 0.5
C29U C55G	0.614
C29U C33A C34U C46G C66U	0.56
C29U C61A	0.611
C29U C61G	0.658
C29U G50C	0.664
C29U C46G	1.02
C30A A42C G56A A57U	0.558
C29U G48A G56C	0.536
